In the library only some 2.5% were active in any assay of this set; here they are far more common.
NR2E3 ag-1 = human photoreceptor-specific nuclear receptor agonism. Q9Y5X4. CHO-S Gal4-NCOR/VP16-NR2E3 two-hybrid, luciferase. inhibition of corepressor binding, % at 3.98 µM. 360,000 compounds, 0.35% hits. AID 602229;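 active means inhibition above the mean of all tested compounds plus 3 SD, cut at about 70% in these data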;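 further: higher means lower luciferase signal from less NR2E3 corepressor binding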
Target sequence (Q9Y5X4 whole entry, looked up, the tested form may be a part): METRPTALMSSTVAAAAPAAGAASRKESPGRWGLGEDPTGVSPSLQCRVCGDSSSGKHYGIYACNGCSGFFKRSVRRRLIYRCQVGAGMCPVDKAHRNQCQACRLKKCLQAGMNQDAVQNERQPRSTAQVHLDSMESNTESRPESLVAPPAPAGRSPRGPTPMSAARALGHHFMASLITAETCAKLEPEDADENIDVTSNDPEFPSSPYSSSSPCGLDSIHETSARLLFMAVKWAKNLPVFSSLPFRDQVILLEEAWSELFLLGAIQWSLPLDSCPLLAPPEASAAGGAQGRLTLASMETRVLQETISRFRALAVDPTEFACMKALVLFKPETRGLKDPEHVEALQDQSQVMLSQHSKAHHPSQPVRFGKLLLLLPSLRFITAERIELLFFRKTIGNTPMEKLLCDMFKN
bovine MsrA act = activates bovine MsrA enzyme; purified bovine MsrA, absorbance read-out; activation, % at 10.6 µM; 360,000 compounds, 0.3% hits; in the data active means activation above about 7.5%
NR2E3 ag-2 = NR2E3 (human) agonism; Q9Y5X4; GST-NR2E3/biotin-RetCOR TR-FRET, 1536-well; inhibition of corepressor binding, % at 4.78 µM; 320,000 compounds, 0.12% hits; AID 2300;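 active means percent inhibition above the cutoff of mean plus 3 SD of all tested compounds, set per screening campaign, cut at about 20% in these data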
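Assay system: NR2E3–RetCOR corepressor complex. Quantity: 1.35 nM GST-NR2E3. Buffer or medium: pH 7.5 Tris-based buffer. Reagent: biotinylated RetCOR corepressor at 7 nM final. Schedule: 5 h at 4 °C. Detection: TR-FRET, emission read at 617 and 671 nm. Replicates: one well per compound, singlicate testing.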
GalR3 antagonist = blocks the human galanin receptor 3. O60755. HEK293 GalR3-CNG cAMP membrane potential fluorescence; galR3 body fused to GalR1 C-terminus. inhibition, % at 3 µM. 360,000 compounds, 0.44% hits;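 active means inhibition above the screen-wide average plus 3 SD, cut at about 13% in these data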;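 further: forskolin and galanin both at EC90 stimulate the cells; cAMP rise reported by CNG channel membrane potential dye signal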
Target sequence (O60755 1-299 limits assumed): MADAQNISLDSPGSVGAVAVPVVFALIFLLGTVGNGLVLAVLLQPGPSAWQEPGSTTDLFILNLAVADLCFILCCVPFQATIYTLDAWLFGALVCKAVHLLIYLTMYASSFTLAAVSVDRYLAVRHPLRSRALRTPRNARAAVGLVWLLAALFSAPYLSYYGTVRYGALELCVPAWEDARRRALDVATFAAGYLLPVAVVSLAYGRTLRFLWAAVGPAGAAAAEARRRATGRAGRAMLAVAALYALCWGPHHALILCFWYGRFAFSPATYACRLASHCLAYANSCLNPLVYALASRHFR
NadD inh = NadD (S. aureus) enzyme inhibition | 360,000 compounds, 0.78% hits | AID 602399 | purified NadD enzyme, colorimetric absorbance read-out | inhibition, % at 20 µM; in the data active means inhibition above about 26%
MsrA inhibitor = inhibitors of bovine MsrA; purified bovine MsrA, absorbance read-out; inhibition, % at 15.5 µM; 360,000 compounds, 0.75% hits; AID 651718; in the data active means inhibition above about 4.5%
NR2E3 ag confirm = confirmation of human NR2E3 agonists; shares compounds with NR2E3 ag-1; CHO-S mammalian two-hybrid NR2E3-NCOR, luciferase luminescence; inhibition, % at 3.98 µM; 2,300 compounds, 51% hits; AID 624378;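 active means average inhibition above a cutoff equal to the mean inhibition of all tested compounds plus one SD, cut at about 70% in these data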
VP16 counter = counter-screen for NR2E3 agonists: GAL4-VP16 reporter inhibitors; 2,300 compounds, 29% hits; CHO-S GAL4-VP16 luciferase reporter, luminescence; shares compounds with NR2E3 ag-1; inhibition, % at 3.98 µM;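 active means mean inhibition above a cutoff equal to the average over all tested compounds plus one standard deviation, cut at about 70% in these data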;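 further: luciferase from a UAS reporter driven by GAL4-VP16 transactivation; higher means less reporter light so more repression of VP16 activity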
Of the large screens only hits and unclear results are named; the others gave an inactive call (follow-up assays come after a bar, where shown).

Cc1ccc(OCC(=O)Nc2ccc(S(=O)(=O)N3CCCCC3)cc2)c([N+](=O)[O-])n1	none
O=C1c2ccccc2C(=O)N1Nc1ccccc1	none | NR2E3 ag confirm inactive | VP16 counter inactive
COc1ccc(/C=C2/SC(=O)N(CCC(=O)Nc3ccc(C)cc3)C2=O)cc1OC	none (no result: NR2E3 ag-1, bovine MsrA act, NadD inh)
C=CCN=C1NN=C(c2cc(C)n(CC=C)c2C)CS1	none | NR2E3 ag confirm inactive | VP16 counter inactive
O=NN(CC(=O)NNc1ccccc1)CC(=O)NNc1ccccc1	NR2E3 ag-1 73 (no result: NR2E3 ag-2) | NR2E3 ag confirm 74 | VP16 counter inactive
Cc1cc(C(=O)COC(=O)c2ccc3c(c2)OCO3)c(C)n1Cc1cccs1	NR2E3 ag-1 90 | NR2E3 ag confirm 77 | VP16 counter 75
CCCN1C(=O)c2ccccc2NC1c1ccc(Cl)c(Cl)c1 (stereo unspecified)	none
COc1cccc(NC(C(=O)Nc2cccc(C(C)=O)c2)c2ccccc2)c1 (stereo unspecified)	none
Cc1cc(C(=O)COC(=O)c2ccccc2O)c(C)n1Cc1cccs1	NR2E3 ag-1 91 | NR2E3 ag confirm 80 | VP16 counter 71
NC(=S)NN=C1c2ccccc2-c2cc(Br)ccc21	NR2E3 ag-1 85 (no result: NR2E3 ag-2) | NR2E3 ag confirm inactive | VP16 counter inactive
COc1ccc(CN(C)C(=O)c2cccc(S(=O)(=O)N3CCN(c4ccccc4)CC3)c2)c(OC)c1OC	none | NR2E3 ag confirm 83 | VP16 counter inactive
Cc1oc(-c2ccc3c(c2)OCCO3)cc1C(=O)O	none | NR2E3 ag confirm inactive | VP16 counter inactive
CC(=O)N1CCN(S(=O)(=O)c2cccc(C(=O)OCc3ccc(C(C)(C)C)cc3)c2)CC1	NR2E3 ag-1 73 (no result: NR2E3 ag-2) | NR2E3 ag confirm 78 | VP16 counter 76
O=C(NNc1ccccc1)C(=O)NNS(=O)(=O)c1ccc([N+](=O)[O-])cc1	none | NR2E3 ag confirm inactive | VP16 counter inactive
CCC(c1ccccc1)c1nnc(NC(=O)c2ccco2)s1 (stereo unspecified)	none
O=c1c2ccccc2nc(N/N=C/c2c(O)ccc3ccccc23)n1O	none
CN(C(=O)c1ccc([N+](=O)[O-])cc1)c1ccccc1C(=O)NCc1ccccc1	none
Cc1ccc(S(=O)(=O)/N=C2\C=C(Nc3ccc(O)cc3)C(=O)c3ccccc32)cc1	NR2E3 ag-1 102 (no result: NR2E3 ag-2, GalR3 antagonist, MsrA inhibitor) | NR2E3 ag confirm 100 | VP16 counter 99
O=C(C[n+]1cc(-c2ccccc2)n2c1CCC2)N1c2ccccc2Sc2ccccc21	none
Cc1cc(C(=O)COc2cccnc2[N+](=O)[O-])c(C)n1Cc1cccs1	none | NR2E3 ag confirm 73 | VP16 counter inactive
c1ccc(CNc2nc(-c3ccccn3)nc3ccccc23)cc1	NR2E3 ag-1 95 | NR2E3 ag confirm 99 | VP16 counter inactive
Cn1nnnc1SCC(=O)NCC(=O)c1ccccc1	none
C/C(=N\NC(=O)c1cc([N+](=O)[O-])cc([N+](=O)[O-])c1)c1ccco1	none
Cc1ccccc1-n1nc2c(c1NC(=O)c1ccco1)CS(=O)(=O)C2	none
COC(=O)c1ccc(/C=N/NC(=O)c2cccc(F)c2)cc1	none (no result: GalR3 antagonist, MsrA inhibitor)
CC(C)Cc1ccc(C(C)C(=O)Nc2ccccc2O)cc1 (stereo unspecified)	NR2E3 ag-1 83 | NR2E3 ag confirm 94 | VP16 counter 82
COc1cc(OC)c2ccc(=O)oc2c1C(CC(=O)N1CCN(c2ccccc2)CC1)c1ccc2c(c1)OCO2 (stereo unspecified)	none
O=C(c1cc(COc2cccc(C(F)(F)F)c2)on1)N1CCC(c2ccncc2)CC1	NR2E3 ag-1 101 | NR2E3 ag confirm 98 | VP16 counter 80
O=C(CCNS(=O)(=O)c1ccc(OC(F)(F)F)cc1)N1CCN(C/C=C/c2ccccc2)CC1	none | NR2E3 ag confirm inactive | VP16 counter inactive
C=CCc1ccccc1OCC(O)CN1CCN(C(=O)OCC)CC1 (stereo unspecified)	none
Cn1ncc(Cl)c1C(=O)Nc1ccc(CN2CCCCC2)cc1	none
CCCCCCCC(=O)Nc1cc(C(=O)NCCC)ccc1N1CCC2(CC1)CC(c1cccc(Br)c1)=NO2	none
COc1nc(-c2ccccc2)c2cc(C)ccc2n1	none
CCOC(=O)N1CCN(S(=O)(=O)c2ccc(C(=O)NNc3nc4c(C)cc(C)cc4s3)cc2)CC1	none (no result: GalR3 antagonist)
CC1CCCN(c2ncnc3c2cnn3-c2ccc(Cl)cc2)C1 (stereo unspecified)	NR2E3 ag-1 92 | NR2E3 ag confirm 83 | VP16 counter inactive
Cc1ccc2[nH]c3c(c2c1)CCCC3NC(=O)CCl (stereo unspecified)	NR2E3 ag-1 88 (no result: GalR3 antagonist, MsrA inhibitor) | NR2E3 ag confirm 89 | VP16 counter 72
O=C(NCCCNc1ccc(C(F)(F)F)cc1[N+](=O)[O-])c1ccc(Cl)cc1	none
Cc1ccc(-c2nc(CSCC(=O)N3CCCC3)c(C)o2)cc1	none
CCN(CC)CCn1c(-c2ccc(C)cc2)nc(=S)c2c1CC(C)(C)OC2	none
COc1ccc(C(=O)NC(C)c2ccc(-n3ccnc3)cc2)c(OC)c1OC (stereo unspecified)	none
CN(Cc1ccc(F)cc1)C(=O)c1cccc(S(=O)(=O)N2CCN(c3ccc(F)cc3)CC2)c1	none | NR2E3 ag confirm inactive | VP16 counter inactive
CN(CC(=O)Nc1cccc(F)c1)C(=O)c1cc(S(=O)(=O)N2CCN(c3ccccc3)CC2)ccc1Cl	none | NR2E3 ag confirm inactive | VP16 counter inactive
O=C(CSc1nnnn1-c1ccccc1)Nc1nsc(-c2ccc(Cl)cc2)n1	none | NR2E3 ag confirm 98 | VP16 counter inactive
Cc1ccnc2c1ccc1c(C)ccnc12	NR2E3 ag-1 78 (no result: GalR3 antagonist, MsrA inhibitor) | NR2E3 ag confirm inactive | VP16 counter inactive
CCC1(CC)C(=O)C(C)(C)C(=O)OC1c1ccccn1 (stereo unspecified)	NR2E3 ag-1 92 | NR2E3 ag confirm inactive | VP16 counter inactive
COC1C=CC=C(C)C(=O)NC2=CC(=O)C(N)=C(CC(C)CC(OC)C(O)C(C)C=C(C)C1OC(N)=O)C2=O (stereo unspecified)	NR2E3 ag-1 91 (no result: NR2E3 ag-2) | NR2E3 ag confirm 97 | VP16 counter inactive
NC(=O)C1C2C=CC(C2)C1c1ccccc1 (stereo unspecified)	none (no result: NR2E3 ag-2)

High-throughput results as filed in PubChem.
